Measurements as given in ChEMBL document CHEMBL3864147, “Antioxidant and anti-inflammatory neolignans from the seeds of hawthorn” (Bioorg Med Chem Lett, 2016).

Tests used:
[1] = Antioxidant activity assessed as DPPH radical scavenging activity incubated in dark for 30 mins; type: functional
How it was run: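 Samples (0.4 mM stock, 5–40 µL series) and DPPH (2 mM stock, 20 µL) in ethanol, made to 200 µL with ethanol; incubated 30 min in dark at 37 °C; absorbance at 517 nm. Ethanol replaced sample as blank.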

[2] = Antioxidant activity assessed as ABTS radical scavenging activity after 30 mins; type: functional
How it was run: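 ABTS radical generated by 7 mM ABTS plus 2.4 mM potassium persulfate, 12 h dark at room temperature, diluted in ethanol to OD 0.700 at 734 nm. Samples at several concentrations mixed with ABTS+ solution, 30 min at 37 °C, read at 734 nm; ethanol blank; percent scavenging calculated relative to blank.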

[3] = Antioxidant activity assessed as ferric ion reducing activity by measuring Fe2+ levels using fe3+-TPTZ at 375 ug/ml after 30 mins by FRAP assay; type: functional
How it was run: (§1)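 FRAP reagent: 300 mM acetate buffer pH 3.6, 10 mM TPTZ in 40 mM HCl, 20 mM FeCl3. Sample (3000, 1500, 750, 375 µg/mL solutions) mixed with reagent, 30 min at 37 °C, absorbance 593 nm. Values expressed as µM Fe2+ from FeSO4 calibration curve (5–450 µM).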

[4] = Antioxidant activity assessed as ferric ion reducing activity by measuring Fe2+ levels using fe3+-TPTZ at 750 ug/ml after 30 mins by FRAP assay; type: functional; how it was run: as §1
[5] = Antioxidant activity assessed as ferric ion reducing activity by measuring Fe2+ levels using fe3+-TPTZ at 1500 ug/ml after 30 mins by FRAP assay; type: functional; how it was run: as §1
[6] = Antioxidant activity assessed as ferric ion reducing activity by measuring Fe2+ levels using fe3+-TPTZ at 3000 ug/ml after 30 mins by FRAP assay; type: functional; how it was run: as §1
[7] = Antiinflammatory activity in mouse RAW264.7 cells assessed as inhibition of LPS-induced nitric oxide production after 24 hrs by Griess assay; type: functional, cell-based; conditions: RAW264.7, 24 h
How it was run: (§2)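 RAW264.7 cells (5 × 10^5/mL) pre-treated with samples at 100, 50, 10 or 1 µM, then LPS (100 ng/mL) for 24 h. Nitrite in medium measured by mixing with equal volume Griess reagent (1% sulfanilamide in 5% H3PO4, 0.1% N-naphthyl-ethylenediamine), 10 min at 37 °C, absorbance 540 nm; quantified against NaNO2 standard curve; minocycline as positive control.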

[8] = Antiinflammatory activity in mouse RAW264.7 cells assessed as inhibition of LPS-induced TNFalpha production after 24 hrs by ELISA; type: functional, cell-based; conditions: RAW264.7, 24 h
How it was run: (§3)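 RAW264.7 cells plated at 5 × 10^5/mL, pre-treated with samples at 100, 50, 10 or 1 µM, then stimulated with LPS (100 ng/mL) for 24 h. TNF-α in the medium measured by ELISA kit per manufacturer's instructions and quantified from a standard curve; silybin as positive control.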

Mus musculus = species on record: Mus musculus; experiment: Cytotoxicity against mouse RAW264.7 cells assessed as effect on cell viability at 100 uM preincubated for 1 hr followed by LPS stimulation measured after 24 hrs by MTT assay; type: toxicity, cell-based; conditions: raw264.7, 24 h
How it was run: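 RAW264.7 cells in DMEM with 10% FBS and penicillin/streptomycin at 37 °C, 5% CO2, seeded 5 × 10^5 cells/well; treated with samples (100 µM) 1 h, then LPS (100 ng/mL) 24 h. MTT (0.25 mg/mL) added for 4 h; formazan read at 540 nm; untreated cells as control.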

[9] = Antiinflammatory activity in mouse RAW264.7 cells assessed as inhibition of LPS-induced nitric oxide production at 1 uM after 24 hrs by Griess assay relative to control; type: functional; conditions: RAW264.7, 24 h; how it was run: as §2
[10] = Antiinflammatory activity in mouse RAW264.7 cells assessed as inhibition of LPS-induced nitric oxide production at 10 uM after 24 hrs by Griess assay relative to control; type: functional; conditions: RAW264.7, 24 h; how it was run: as §2
[11] = Antiinflammatory activity in mouse RAW264.7 cells assessed as inhibition of LPS-induced nitric oxide production at 50 uM after 24 hrs by Griess assay relative to control; type: functional; conditions: RAW264.7, 24 h; how it was run: as §2
[12] = Antiinflammatory activity in mouse RAW264.7 cells assessed as inhibition of LPS-induced nitric oxide production at 100 uM after 24 hrs by Griess assay relative to control; type: functional; conditions: RAW264.7, 24 h; how it was run: as §2
[13] = Antiinflammatory activity in mouse RAW264.7 cells assessed as inhibition of LPS-induced TNFalpha production at 1 uM after 24 hrs by ELISA relative to control; type: functional; conditions: RAW264.7, 24 h; how it was run: as §3
[14] = Antiinflammatory activity in mouse RAW264.7 cells assessed as inhibition of LPS-induced TNFalpha production at 10 uM after 24 hrs by ELISA relative to control; type: functional; conditions: RAW264.7, 24 h; how it was run: as §3
[15] = Antiinflammatory activity in mouse RAW264.7 cells assessed as inhibition of LPS-induced TNFalpha production at 50 uM after 24 hrs by ELISA relative to control; type: functional; conditions: RAW264.7, 24 h; how it was run: as §3
[16] = Antiinflammatory activity in mouse RAW264.7 cells assessed as inhibition of LPS-induced TNFalpha production at 100 uM after 24 hrs by ELISA relative to control; type: functional; conditions: RAW264.7, 24 h; how it was run: as §3

Structure (SMILES) | IC50 [1] [µM] | IC50 [2] [µM] | IC50 [7] [µM] | IC50 [8] [µM] | Activity [3] [µmol/L] | Activity [4] [µmol/L] | Activity [5] [µmol/L] | Activity [6] [µmol/L] | Activity (Mus musculus) | inhibition at 1 µM [9] [%] | inhibition at 10 µM [10] [%] | inhibition at 50 µM [11] [%] | inhibition at 100 µM [12] [%] | inhibition at 1 µM [13] [%] | inhibition at 10 µM [14] [%] | inhibition at 50 µM [15] [%] | inhibition at 100 µM [16] [%]
CCO[C@H](c1ccc(O[C@@H](CO)[C@@H](OC)c2ccc(O)c(OC)c2)c(OC)c1)[C@H](CO)c1ccc(O)c(OC)c1 | 81.6 | 6.3 | 80.5 | > 100 | 34.5 | 66.3 | 99.2 | 129 | Non-Toxic | 2.5 | 16.1 | 37.2 | 56.2 | 0.2 | 2.1 | 13.2 | 22.5
CN(C)c1ccc(O)c2c1C[C@H]1C[C@H]3[C@H](N(C)C)C(O)=C(C(N)=O)C(=O)[C@@]3(O)C(O)=C1C2=O [MINOCYCLINE] |  |  | 55.1 |  |  |  |  |  |  | 15.6 | 22.7 | 51.8 | 59.7 |  |  |  | 
COc1cc([C@@H](O)[C@@H](CO)Oc2ccc([C@@H](O)[C@H](O)CO)cc2OC)ccc1O | 89 | 10.7 | > 100 | 94.2 | 12 | 18.5 | 26 | 66.3 | Non-Toxic | -1.2 | -2.9 | 2.6 | 4.4 | 2.4 | 21.2 | 30.8 | 52.5
COc1cc([C@@H](O)[C@H](CO)Oc2c(OC)cc([C@@H](O)[C@H](O)CO)cc2OC)ccc1O | 114 | 10.7 | > 100 | > 100 | 35.9 | 58.1 | 84.6 | 119 | Non-Toxic | 0.6 | 1.3 | 2.7 | 3.4 | 5.1 | 13.7 | 28.2 | 47
COc1cc([C@@H](O)[C@@H](CO)Oc2c(OC)cc([C@@H](O)[C@H](O)CO)cc2OC)ccc1O | 138 | 11.8 | > 100 | > 100 | 37.1 | 60 | 89.1 | 127 | Non-Toxic | -3.1 | -1.8 | 1.1 | 2.7 | 2.3 | 14.1 | 23.2 | 45.8
COc1cc(C2Oc3cc([C@H]4Oc5cc(O)cc(O)c5C(=O)[C@@H]4O)ccc3OC2CO)ccc1O (stereo partly specified) [SILIBININ] |  |  |  | 69.2 |  |  |  |  |  |  |  |  |  | 10.3 | 27 | 47 | 53.8
COc1cc([C@@H](O)[C@@H](CO)Oc2ccc([C@@H](OC)[C@H](O)CO)cc2OC)ccc1O | 114 | 12.9 | > 100 | 47.9 | 32.5 | 54.1 | 78.3 | 102 | Non-Toxic | 0.3 | -2.2 | 3.8 | 8.2 | 4.5 | 24.5 | 42.4 | 69.3
COc1cc([C@@H](O)[C@H](CO)Oc2ccc([C@@H](OC)[C@H](CO)c3ccc(O)c(OC)c3)cc2OC)ccc1O | 43.6 | 5.9 | 97.3 | > 100 | 60.8 | 89.5 | 121 | 116 | Non-Toxic | 7 | 19.2 | 34.2 | 57.3 | 1.3 | 3.2 | 5.2 | 18.4

Now from value to compound, other results behind:

IC50 [1] [µM] | IC50 [2] [µM] | IC50 [7] [µM] | IC50 [8] [µM] | Structure (SMILES) | Activity [3] [µmol/L] | Activity [4] [µmol/L] | Activity [5] [µmol/L] | Activity [6] [µmol/L] | Activity (Mus musculus) | inhibition at 1 µM [9] [%] | inhibition at 10 µM [10] [%] | inhibition at 50 µM [11] [%] | inhibition at 100 µM [12] [%] | inhibition at 1 µM [13] [%] | inhibition at 10 µM [14] [%] | inhibition at 50 µM [15] [%] | inhibition at 100 µM [16] [%]
67.2 | 7.8 | 62.9 | > 100 | COc1cc([C@@H](CO)[C@H](OC)c2ccc(O[C@H](CO)[C@@H](O)c3ccc(O)c(OC)c3)c(OC)c2)ccc1O | 45.8 | 73 | 106 | 128 | Non-Toxic | 5.7 | 22.1 | 42.1 | 61.2 | -1.2 | 2.9 | 9.3 | 17.1
56.8 | 7.9 | 76.3 | > 100 | CCO[C@H](c1ccc(O[C@@H](CO)[C@@H](O)c2ccc(O)c(OC)c2)c(OC)c1)[C@H](CO)c1ccc(O)c(OC)c1 | 33.5 | 65.1 | 108 | 135 | Non-Toxic | 3.7 | 15.5 | 44.1 | 55.1 | 0.4 | -1.9 | 14.2 | 27.7
82.4 | 9.5 | > 100 | 84.4 | COc1cc([C@H](O)[C@@H](CO)Oc2ccc([C@@H](O)[C@H](O)CO)cc2OC)ccc1O | 9.4 | 16 | 29.4 | 55.8 | Non-Toxic | -3.6 | 1.1 | 3.1 | 6.3 | 3.9 | 26.2 | 32.3 | 55.6
68.6 | 4.4 | 50.5 | > 100 | COc1cc([C@H](O)[C@@H](CO)Oc2ccc([C@@H](O)[C@@H](CO)c3ccc(O)c(OC)c3)cc2OC)ccc1O | 29.1 | 42.2 | 89.9 | 132 | Non-Toxic | 2.6 | 14.3 | 49.2 | 68.9 | 2.2 | 4.1 | 15.1 | 32.1
30.2 | 18.2 |  |  | Cc1c(C)c2c(c(C)c1O)CCC(C)(C(=O)O)O2 (stereo unspecified) [TROLOX] | 51.7 | 96.9 | 185 | 172 |  |  |  |  |  |  |  |  | 
